TCR-CD3 inh = inhibitors of human TCR-CD3 interaction, primary screen, biochemical, fluorescence, TAMRA-labeled TCR probe. T-cell receptor (TCR). inhibition, % at 9.4 µM. 0.37% of 360,000 active; in the data active = inhibition above about 19%;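 note: recombinant mutant TCR 2C K166C tagged with TAMRA read by polarization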
PRMT1 FP inh = PRMT1 methyltransferase inhibitors, primary screen, biochemical, fluorescence polarization; Protein arginine N-methyltransferase 1 (Homo sapiens), Q99873; recombinant PRMT1, activity-based probe fluorescence polarization; 1.3% of 370,000 active; inhibition, % at 2.79 µM;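 active = inhibition above about 21% made by adding two undisclosed values, limit read from the data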
rCAG RNA binder = binders of r(CAG) RNA repeats, primary screen, biochemical, fluorescence. 1.3% of 370,000 active. AID 651821, 2012. inhibition, % at 3 µM. r(CAG) RNA repeat, TO-PRO-1 dye displacement fluorescence;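 active = inhibition above the plate cutoff, the mean of all test compounds on that plate plus 3 SD, cut at about 35% in these data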;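 note: higher means more dye released from RNA so lower well fluorescence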
SIAE primary = human SIAE inhibitors, primary screen, biochemical, fluorescence polarization, FP-Rh probe, 1536-well HTS; Sialate O-acetylesterase (Homo sapiens), Q9HAT2; SIAE FP-Rh probe binding; inhibition, % at 9.66 µM; 0.69% of 370,000 active; AID 1053197, 2014;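 active = inhibition above a cutoff: mean of compounds within the control limits plus 3 SD of those, cut at about 17% in these data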
Target sequence (Q9HAT2 whole entry, looked up): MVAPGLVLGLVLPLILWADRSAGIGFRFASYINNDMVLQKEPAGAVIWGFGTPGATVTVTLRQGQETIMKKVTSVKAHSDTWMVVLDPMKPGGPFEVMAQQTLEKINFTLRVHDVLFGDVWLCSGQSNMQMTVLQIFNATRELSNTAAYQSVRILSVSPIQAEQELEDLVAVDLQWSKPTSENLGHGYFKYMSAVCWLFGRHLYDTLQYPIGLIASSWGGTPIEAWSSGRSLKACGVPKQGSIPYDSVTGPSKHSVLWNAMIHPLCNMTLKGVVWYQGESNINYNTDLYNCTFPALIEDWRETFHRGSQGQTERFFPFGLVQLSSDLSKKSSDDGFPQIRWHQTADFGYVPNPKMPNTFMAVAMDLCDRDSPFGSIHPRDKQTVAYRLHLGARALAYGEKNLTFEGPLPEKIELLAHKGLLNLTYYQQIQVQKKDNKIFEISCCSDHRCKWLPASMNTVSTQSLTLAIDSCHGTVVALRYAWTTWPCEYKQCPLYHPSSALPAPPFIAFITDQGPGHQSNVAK
mABHD4 FP = ABHD4 inhibitors, primary screen, biochemical, fluorescence polarization, mouse; inhibition, % at 8.92 µM; 0.54% of 370,000 active; (Lyso)-N-acylphosphatidylethanolamine lipase (Mus musculus), Q8VD66; purified mABHD4, FP-Rh probe fluorescence polarization;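 active = inhibition exceeding the mean over every tested compound plus 3 SD, cut at about 30% in these data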
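Assay system: wild-type mouse ABHD4 protein; compound: single nominal dose of 8.92 µM, 0.89% DMSO final; schedule: 45 min + 60 min at 25 °C; measured by: FP readout, ex 525 nm / em 598 nm; evaluation: % inhibition of FP-Rh probe binding versus controls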
SIAE inh conf = human SIAE inhibitors, retest, confirmation, biochemical, fluorescence polarization, FP-Rh probe, triplicate | shares compounds with SIAE primary | SIAE FP-Rh activity-based probe | inhibition, % at 9.66 µM | 13% of 2,300 active | AID 1117263, 2014;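 active = mean inhibition of the replicates above the hit cutoff set in the primary screen, cut at about 17% in these data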;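 note: inhibitors lower polarization as more probe stays unbound to SIAE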
Large screens that a line does not name were inactive (follow-up assays come after a bar, where shown). Most compounds without a hit are left out; they make up all but 3.3% or so of the library.

O=C1Nc2ccccc2C1=Nc1ccc2[nH]c3ccccc3c2c1	SIAE primary 17 | SIAE inh conf inactive
Cn1c(N)c(C(=O)COC(=O)c2cccs2)c(=O)n(C)c1=O	SIAE primary 28.4 | SIAE inh conf inactive
Clc1ccc2c(NCc3ccccn3)ccnc2c1	none
COc1ccc(C(C(=O)N(C)C2CCCC2)N(Cc2ccc(F)cc2)C(=O)c2csc3ccc(Cl)cc23)cc1OC (stereo unspecified)	none (no result: TCR-CD3 inh)
O=S1(=O)c2ccc(N3CC[C@H](O)C3)cc2O[C@H]2CCN1C2	none (no result: TCR-CD3 inh)
CC[C@]12CCCN3CCc4c(n(c5ccccc45)[C@](O)(C(=O)OC)C1)[C@@H]32	none
O=C(NC(Cc1c[nH]c2ccccc12)C(=O)Nc1ccc(F)c([N+](=O)[O-])c1)c1cccs1 (stereo unspecified)	SIAE primary 19 | SIAE inh conf inactive
Cn1cccc1Cc1nnc(SCC(=O)Nc2nccs2)n1C	none
CC(=O)NC(c1ccco1)c1cc(Cl)c2cccnc2c1O (stereo unspecified)	SIAE primary 18 | SIAE inh conf inactive
CN(C)/C=C/C(=O)c1ccn(S(=O)(=O)c2ccccc2)c1	none
COCCCNC(=O)C[C@H]1C[C@@]2(C(=O)OC)C(=C[C@H](C3CCCC3)O[C@@H]2C)N(CCC2=CCCCC2)C1=O	none (no result: TCR-CD3 inh)
Cc1ccc(N=C(NO)c2nonc2N)cc1	SIAE primary 41 | SIAE inh conf inactive
CN(C)c1ccc(NC(=O)Nc2csc3ccccc23)cc1	SIAE primary 18 | SIAE inh conf inactive
Cc1ccc(S(=O)(=O)NCCC(=O)N2CCCCCCC2)cc1C	none
COc1ccc(C(=O)NN/C=C/C(=O)c2ccc(Br)cc2)cc1	none
Cc1cc(C(=O)OCC(=O)NC2CCS(=O)(=O)C2)c2ccccc2n1 (stereo unspecified)	none
CCOC(=O)[C@@]12CCC3=C1N(CCC3)C(=O)[C@H](CC(=O)NCc1ccc(C)o1)C2	none (no result: TCR-CD3 inh)
CCN(CC)c1ccc(/C=N/NC(=O)c2nnn(-c3nonc3N)c2C(C)C)c(O)c1	SIAE primary 17.2 | SIAE inh conf inactive
O=C1CCCC2=C1Sc1ccc(Cl)cc1N2	none
COC(=O)[C@]12C[C@H](CC(=O)NCc3ccccc3)C(=O)N(Cc3cccc4ccccc34)C1=C[C@H](C1CCCC1)O[C@@H]2C	none (no result: TCR-CD3 inh)
Cn1c(=O)cc(OCCCC(=O)Nc2cc(-c3cn[nH]c3)ccn2)c2ccccc21	none (no result: TCR-CD3 inh, rCAG RNA binder)
CC(=O)c1cccc(NC(=S)NCCCCc2ccccc2)c1	SIAE primary 42.5 | SIAE inh conf 47.2
CC1(C)CC2(CC(C)(C(=O)CSc3nc4ccccc4s3)OC2=O)C(=O)O1 (stereo unspecified)	none
O=c1[nH]c(=O)n(Cc2ccccc2)c2nc(-c3ccco3)cc(C(F)(F)F)c12	none
COC(=O)[C@]12C[C@H](CC(=O)N3CCOCC3)C(=O)N(Cc3ccc4c(c3)OCO4)C1=C[C@H](C(C)C)O[C@@H]2C1CC1	none (no result: TCR-CD3 inh)
CS(=O)(=O)N(Cc1ccc(C(=O)NCCSCc2ccco2)cc1)c1ccccc1	SIAE primary 18 | SIAE inh conf inactive
O=C(c1ccccc1)N1N=C(c2cccs2)CC1c1ccccc1O (stereo unspecified)	none
Cc1ccc(NC(=S)NNS(=O)(=O)c2ccc3ccccc3c2)cc1Cl	SIAE primary 17.8 | SIAE inh conf inactive
NNc1nc2c(-c3cccc(C(F)(F)F)c3)nnn2c2ccccc12	SIAE primary 22 | SIAE inh conf inactive
CC1(Cc2ccccc2C#N)C(=O)Nc2ccc(-c3ccccc3)cc21 (stereo unspecified)	none
CCN(CC)c1ccc(/C=N/NC(=O)c2cccc(S(=O)(=O)Nc3ccccc3OC)c2)c(O)c1	SIAE primary 35 | SIAE inh conf inactive
CCCCNC(=O)CCC(=O)Nc1ccc2nc(N3CCOCC3)cc(C)c2c1	SIAE primary 24.1 | SIAE inh conf inactive
CSc1nc2ccc(NC(=O)c3ccc(F)c(F)c3)cc2s1	none
CC(CNC(=O)CN1C(=O)NC2(CCOc3ccccc32)C1=O)c1ccccc1 (stereo unspecified)	SIAE primary 82.5 | SIAE inh conf inactive
CC(C)OC(=O)CSc1nnc(-c2ccccn2)n1C	SIAE primary 17.8 | SIAE inh conf inactive
O=C(COC(=O)/C=C/c1ccco1)Nc1ccccc1	none
CCOC(=O)CCC(=O)N1CCOCCN(C(=O)CCC(=O)OCC)CCOCC1	SIAE primary 19 | SIAE inh conf inactive
O=C(COC(=O)C1CCCN1C(=O)c1cccs1)c1ccccc1 (stereo unspecified)	SIAE primary 17.2 | SIAE inh conf inactive
